Compound activity (PubChem)
Shown is part of a subset that was picked to be rich in hits.
IDH1 R132H inh: IDH1 R132H (human) inhibition; O75874; IDH1 R132H reductase, diaphorase/resazurin fluorescence, 60 min; inhibition, % at 10 µM; 70,000 compounds, 0.18% hits; in the data active = inhibition above about 34%; inconclusive = no clear call, values can overlap the other calls; inactive = below about 11%
Target sequence (O75874 whole entry R132H): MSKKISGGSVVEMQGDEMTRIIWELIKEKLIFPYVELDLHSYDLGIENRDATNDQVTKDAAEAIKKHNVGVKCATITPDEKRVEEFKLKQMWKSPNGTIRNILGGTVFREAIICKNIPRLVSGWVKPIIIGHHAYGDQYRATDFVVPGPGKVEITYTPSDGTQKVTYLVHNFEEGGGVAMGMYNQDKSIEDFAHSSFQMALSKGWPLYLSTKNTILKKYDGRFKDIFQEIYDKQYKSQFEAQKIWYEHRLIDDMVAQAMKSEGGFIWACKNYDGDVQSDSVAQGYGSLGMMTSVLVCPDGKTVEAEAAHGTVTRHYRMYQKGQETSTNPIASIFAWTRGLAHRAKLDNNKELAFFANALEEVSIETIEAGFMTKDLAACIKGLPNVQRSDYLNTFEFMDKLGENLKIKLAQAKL
T cruzi growth-1: inhibitors of T. cruzi proliferation; T. cruzi beta-gal in NIH3T3, GalScreen luminescence, 90 h; inhibition, % at 8.34 µM; 77,000 compounds, 5.9% hits; AID 624255;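 active = mean inhibition above about 93%, with at least 55% of replicates each passing it, limit read from the data, passing the limit was not always enough; inconclusive = only one of those two conditions holds; inactive = neither condition holds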
GASC1 inh: KDM4C (human) demethylase inhibition; 96,000 compounds, 0.15% hits; Q9H3R0; inhibition, % at 12.5 µM; GST-KDM4C 2-372, H3K9me3 peptide, LANCE TR-FRET;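 active = mean replicate inhibition above about 25%, with at least 55% of replicates also reaching it, limit read from the data, passing the limit was not always enough; inconclusive = only one of those two conditions met; inactive = neither condition met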
Target sequence (Q9H3R0 2-372 limits assumed): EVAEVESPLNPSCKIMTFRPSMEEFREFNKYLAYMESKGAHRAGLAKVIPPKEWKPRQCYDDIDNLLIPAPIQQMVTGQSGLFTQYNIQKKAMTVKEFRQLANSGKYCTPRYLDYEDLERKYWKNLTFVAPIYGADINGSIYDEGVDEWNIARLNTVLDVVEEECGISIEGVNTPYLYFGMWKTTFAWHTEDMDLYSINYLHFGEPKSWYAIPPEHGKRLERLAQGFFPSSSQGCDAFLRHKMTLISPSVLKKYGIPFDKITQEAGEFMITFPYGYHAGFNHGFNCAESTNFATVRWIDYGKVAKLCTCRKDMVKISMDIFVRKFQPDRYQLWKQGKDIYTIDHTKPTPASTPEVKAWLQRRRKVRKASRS
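System: N-terminal GST-fused human GASC-1 (KDM4C) fragment, residues 2-372; amount: enzyme final amount 10 nM; incubation: reaction 30 min RT, detection step 1 h RT; medium: HEPES buffer, pH 7.5, plus ascorbate; technique: LANCE TR-FRET, Eu antibody, ULight-streptavidin, EDTA, ex 340 nm, em 618/671 nm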
T cruzi growth-2: Trypanosoma cruzi proliferation inhibition. inhibition, % at 8.35 µM. 5,600 compounds, 72% hits. shares compounds with T cruzi growth-1. T. cruzi beta-gal in NIH3T3, GalScreen luminescence, 90 h;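 active = mean replicate inhibition above about 95% and at least 55% of replicates individually reaching it, limit read from the data; inconclusive = only one of the two criteria is met; inactive = neither criterion is met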
T cruzi growth-3: blocks T. cruzi growth in NIH3T3 host cells; T. cruzi beta-gal in NIH3T3, GalScreen luminescence, 90 h; shares compounds with T cruzi growth-1; 5,600 compounds, 21% hits; inhibition, % at 2.09 µM; AID 651740;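 active = mean inhibition above about 95%, with at least 55% of replicates also reaching it, limit read from the data; inconclusive = meets just one of the two conditions; inactive = meets neither condition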
NIH3T3 tox: kills mouse NIH/3T3 fibroblasts; 5,600 compounds, 14% hits; NIH/3T3 viability, CellTiter-Glo ATP luminescence, 90 h; AID 651742; cytotoxicity (signal decrease), % at 8.35 µM; shares compounds with T cruzi growth-1;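 active = mean signal decrease across replicates above about 35% based on untreated-well scatter, with enough replicates individually passing, limit read from the data; inconclusive = no rule stated though some were filed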
3T3 cytotox 2: NIH/3T3 (mouse) viability loss. shares compounds with T cruzi growth-1. NIH/3T3 viability, CellTiter-Glo ATP luminescence, 90 h. inhibition, % at 24.9 µM. 5,600 compounds, 56% hits. AID 651744;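 active = mean loss of cell viability signal at or above a set limit, and enough replicates individually reaching it; inconclusive = meets only the mean limit or only the replicate share; inactive = meets neither condition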
Each line names hits and unclear results; the compound was inactive in the other large screens (follow-up assays come after a bar, where shown).

CCCNC(=O)N[C@@H]1CC[C@H](CC(=O)NC2CCC2)O[C@H]1CO	none
CC(C)CC#Cc1ccc2c(c1)O[C@@H](CN(C)C(=O)c1ccncc1)[C@H](C)CN([C@@H](C)CO)S2(=O)=O	none
COc1cccc(C#Cc2cnc3c(c2)C(=O)N([C@H](C)CO)C[C@H](C)[C@H](CN(C)C(=O)C2CCCCC2)O3)c1	none (no result: IDH1 R132H inh, T cruzi growth-1)
C[C@@H]1CN([C@@H](C)CO)C(=O)c2cc(NC(=O)Cc3ccccc3)ccc2O[C@H]1CN(C)Cc1ccc(-c2ccccc2)cc1	none
N#C[C@H]1[C@H](c2ccc(C#Cc3ccccc3F)cc2)[C@H](CO)N1C(=O)C1CCC1	none (no result: IDH1 R132H inh)
C[C@@H]1CN([C@@H](C)CO)C(=O)Cc2cc(NC(=O)CCCN(C)C)ccc2O[C@H]1CN(C)C(=O)Nc1ccc(F)cc1	none (no result: T cruzi growth-1)
O=C(C[C@H]1C[C@@H]2c3cc(NC(=O)Nc4ccc(C(F)(F)F)cc4)ccc3O[C@@H]2[C@@H](CO)O1)NCc1cc(F)ccc1F	T cruzi growth-1 156.0 | T cruzi growth-2 inactive | T cruzi growth-3 inactive | NIH3T3 tox inactive | 3T3 cytotox 2 inactive
O=C(N/N=C/c1cccc(B(O)O)c1)c1ccccn1	none (no result: T cruzi growth-1, GASC1 inh)
COc1ccccc1-c1ccc2c(c1)O[C@@H](CN(C)S(=O)(=O)c1ccccc1)[C@@H](C)CN([C@@H](C)CO)S2(=O)=O	T cruzi growth-1 80.2 (no result: IDH1 R132H inh, GASC1 inh) | T cruzi growth-2 101.1 | T cruzi growth-3 99.4 | NIH3T3 tox inconclusive | 3T3 cytotox 2 41.9
C[C@@H]1O[C@@H](O[C@H]2[C@H](O[C@H]3CC[C@@]4(C)C(CC[C@]5(C)C4C=C[C@]46OC[C@@]7(CCC(C)(C)C[C@H]74)[C@@H](O)C[C@]65C)[C@]3(C)CO)O[C@H](CO)[C@@H](O)[C@@H]2O[C@@H]2O[C@H](CO)[C@@H](O[C@@H]3O[C@@H](C)[C@H](O)[C@@H](O)[C@H]3O)[C@H](O)[C@H]2O)[C@H](O)[C@H](O)[C@H]1O (some centres undefined)	none (no result: T cruzi growth-1, GASC1 inh)
Cc1ccc2ccc(C(Nc3ccccn3)c3ccc(C(C)C)cc3)c(O)c2n1 (centres undefined)	none (no result: T cruzi growth-1, GASC1 inh)
O=C(CN1CCOCC1)N1CCCCN2[C@H](C1)[C@@H](c1ccc(/C=C/c3ccccc3)cc1)[C@@H]2CO	none (no result: IDH1 R132H inh)
C[C@H]1CN([C@@H](C)CO)C(=O)Cc2cc(NC(=O)Nc3ccc4c(c3)OCO4)ccc2O[C@@H]1CN(C)CC1CCCCC1	none
COc1ccc(NC(=O)Nc2ccc3c(c2)C(=O)N([C@@H](C)CO)C[C@@H](C)[C@H](CN(C)C(=O)C2CCCCC2)OCCCC[C@H](C)O3)cc1	none
COc1ccccc1-c1ccc2c(c1)O[C@@H](CN(C)S(=O)(=O)c1ccccc1)[C@@H](C)CN([C@H](C)CO)S2(=O)=O	T cruzi growth-1 89.7 (no result: IDH1 R132H inh, GASC1 inh) | T cruzi growth-2 105.1 | T cruzi growth-3 inactive | NIH3T3 tox 59.8 | 3T3 cytotox 2 48.9
C[C@@H]1CN([C@H](C)CO)C(=O)c2cc(C#Cc3cccc(F)c3)cnc2O[C@H]1CN(C)C(=O)C1CCCCC1	T cruzi growth-1 100.9 | T cruzi growth-2 109.9 | T cruzi growth-3 inactive | NIH3T3 tox inactive | 3T3 cytotox 2 103.3
COCC(=O)N1CC[C@@H]2[C@@H](CO)N(C)c3ccc(-c4ccc(F)cc4)cc3[C@@H]21	none (no result: IDH1 R132H inh)
C[C@@H]1CCCCO[C@H](CN(C)C(=O)NC2CCCCC2)[C@@H](C)CN([C@H](C)CO)C(=O)c2cc(NC(=O)Nc3ccc(C(F)(F)F)cc3)ccc2O1	none (no result: IDH1 R132H inh)
CN1C(=O)c2cc(NS(=O)(=O)c3ccccc3Cl)ccc2OC[C@@H]2O[C@@H](CC(=O)O)CC[C@@H]21	none (no result: IDH1 R132H inh)
C/C=C/c1ccc([C@H]2[C@H](CO)N3CCCCN(S(=O)(=O)c4cccc(C)c4)C[C@@H]23)cc1	T cruzi growth-1 117.8 (no result: IDH1 R132H inh) | T cruzi growth-2 107.0 | T cruzi growth-3 inactive | NIH3T3 tox inactive | 3T3 cytotox 2 104.5
CN1c2ccc(-c3cccc(C#N)c3)cc2[C@@H]2[C@@H](CCN2C(=O)Cc2ccccn2)[C@@H]1CO	T cruzi growth-1 106 (no result: IDH1 R132H inh) | T cruzi growth-2 102 | T cruzi growth-3 inactive | NIH3T3 tox inactive | 3T3 cytotox 2 36
COc1ccc(NC(=O)N(C)C[C@H]2Oc3ccc(NC(=O)CCC(F)(F)F)cc3C(=O)N([C@H](C)CO)C[C@H]2C)cc1	none
O=C(CC(C(=O)O)N1CCCCC1)Nc1cccc2ccccc12 (centres undefined)	none (no result: T cruzi growth-1, GASC1 inh)
COc1ccc(OC(C)C(=O)Nc2cc(C)ccc2OC)cc1 (centres undefined)	none (no result: T cruzi growth-1, GASC1 inh)
C[C@H](CO)N1C[C@H](C)[C@@H](CN(C)C)Oc2cc(-c3cccc(F)c3)ccc2S1(=O)=O	none
C[C@@H]1CCCCO[C@H](CN(C)C(=O)NC2CCCCC2)[C@H](C)CN([C@@H](C)CO)C(=O)c2cc(NC(=O)Nc3cccc4ccccc34)ccc2O1	T cruzi growth-1 108 | T cruzi growth-2 106 | T cruzi growth-3 inactive | NIH3T3 tox inactive | 3T3 cytotox 2 inactive
COc1cccc(-c2ccc3c(c2)O[C@@H](CN(C)C(=O)C2CCCCC2)[C@@H](C)CN([C@H](C)CO)S3(=O)=O)c1	T cruzi growth-1 92.3 (no result: IDH1 R132H inh) | T cruzi growth-2 98.1 | T cruzi growth-3 inactive | NIH3T3 tox inactive | 3T3 cytotox 2 90.3
COc1ccc(S(=O)(=O)N(C)C[C@H]2OCCCC[C@H](C)Oc3ccc(NC(=O)Nc4ccc(F)cc4)cc3C(=O)N([C@H](C)CO)C[C@@H]2C)cc1	T cruzi growth-1 inconclusive (no result: IDH1 R132H inh) | T cruzi growth-2 105 | T cruzi growth-3 inactive | NIH3T3 tox inactive | 3T3 cytotox 2 inactive
COc1cc(NC(=O)COc2cc(C)c(C)cc2C)c(C(=O)O)cc1OC	none (no result: T cruzi growth-1, GASC1 inh)
C[C@H]1CN([C@@H](C)CO)S(=O)(=O)c2ccc(C#Cc3ccccn3)cc2O[C@H]1CN(C)C	none (no result: T cruzi growth-1)
Cc1cc(C)cc(NC(=O)CSC2CC(=O)N(c3ccc(F)cc3)C2=O)c1 (centres undefined)	none (no result: T cruzi growth-1, GASC1 inh)
C[C@@H]1CCCCO[C@@H](CN(C)S(=O)(=O)c2ccccc2)[C@H](C)CN([C@@H](C)CO)C(=O)c2cc(NC(=O)Nc3ccc(C(F)(F)F)cc3)ccc2O1	T cruzi growth-1 109 (no result: IDH1 R132H inh) | T cruzi growth-2 104 | T cruzi growth-3 115 | NIH3T3 tox inactive | 3T3 cytotox 2 inactive
